In ChEMBL document CHEMBL1828537, “Halogenated 2'-benzoylpyridine thiosemicarbazone (XBpT) chelators with potent and selective anti-neoplastic activity: relationship to intracellular redox activity” (J Med Chem, 2011):

How the values were obtained:
[1] = Therapeutic index, ratio of IC50 for human MRC5 cells to IC50 for human SK-N-MC cells; format: cell-based; settings: MRC5 cells and SK-N-MC cells, read-out: Ratio IC50
[2] = system: MRC5; test: Cytotoxicity against human MRC5 cells after 72 hrs […]; format: cell-based; settings: MRC5, 72 h
[3] = system: SK-N-MC; test: Antiproliferative activity against human SK-N-MC cells after 72 hrs by MTS assay; format: functional, cell-based
[4] = Toxicity in human SK-N-MC cells assessed as cell viability after 3 hrs by trypan blue staining; format: cell-based; parameters: concentration or dose not given beside the values; settings: read-out: Activity
Summary of the method: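 Viability of SK-N-MC cells judged by Trypan blue staining after the 3 h chelator incubation used in the 59Fe mobilization assays.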

[5] = system: SK-N-MC; test: Induction of intracellular reactive oxygen species production in human SK-N-MC cells assessed as oxidation of H2DCF into DCF at 25 uM after 3 hrs by FACS analysis relative to control; format: functional
[6] = system: SK-N-MC; test: Induction of Fe efflux in human SK-N-MC cells assessed as release of intracellular 59Fe up to 25 uM after 3 hrs by gamma-scintillation counting; format: functional
[7] = system: SK-N-MC; test: 59Fe uptake from transferrin in human SK-N-MC cells at 25 uM after 3 hrs relative to control
[8] = system: M109; test: Anticancer activity against mouse M109 cells xenografted in iv dosed CD2F1 mouse assessed as reduction in tumor growth after 5 days; format: functional

Structure (SMILES) | selectivity ratio [1] | IC50 [2] [nM] | IC50 [3] [nM] | viability at 3 h [4] [%] | Activity [5] [%] | Activity [6] [%] | level, % of control at 25 µM [7] [%] | inhibition (INH) [8] [%]
CN(C)C(=S)N/N=C(\c1ccccc1)c1ccccn1 | 116 | 1010 | 9 | > 99 | 156 |  |  | 
NC(=S)N/N=C(\c1ccccc1)c1ccccn1 |  | > 25000 | 5590 | > 99 |  |  |  | 
CNC(=S)N/N=C(\c1ccccc1)c1ccccn1 | 96 | 2320 | 24 | > 99 | 114 |  |  | 
CN(C)C(=S)NN=C(c1ccccn1)c1ccccn1 |  |  | 4 | > 99 |  | 53 | 4 | 50
O=C(N/N=C/c1c(O)ccc2ccccc12)c1ccncc1 |  |  | 2530 | > 99 |  | 55 | 6 | 
CCNC(=S)N/N=C(\c1ccccc1)c1ccccn1 | 64 | 738 | 12 | > 99 | 138 |  |  | 
CC(=O)N(O)CCCCCNC(=O)CCC(=O)N(O)CCCCCNC(=O)CCC(=O)N(O)CCCCCN [DEFEROXAMINE] |  |  | 22700 | > 99 |  | 23 | 74 | 
